Experimental data taken from PMC11520665 (Critical Care, 2024).

Assay: Safety: treatment-emergent adverse events
Assay type: in vivo, patients (adults)
Conditions: safety population
Summary of the method: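 Post-hoc pooled data from two randomised, double-blind, double-dummy trials. The safety population was adults in the ICU at randomisation who received ≥1 dose. Dosing was IV test compound weekly (400 mg Day 1, 200 mg Day 8, optional later 200 mg) or IV comparator echinocandin daily (70 mg Day 1, then 50 mg/day). TEAEs ran from dosing to follow-up, coded MedDRA 23.0, graded mild/moderate/severe, and summarised descriptively.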

[1] = ICU at randomisation, n=46 rezafungin, n=67 caspofungin
[2] = ICU at randomisation, number of events per severity

Substance: Caspofungin
- TEAE: Abdominal abscess, patients [1]: 4 (6.0) n (%)
- TEAE: Abdominal pain, patients [1]: 4 (6.0) n (%)
- TEAE: Acidosis, patients [1]: 4 (6.0) n (%)
- TEAE: Acute kidney injury, patients [1]: 4 (6.0) n (%)
- TEAE: Anaemia, patients [1]: 7 (10.4) n (%)
- TEAE: Atrial fibrillation, patients [1]: 3 (4.5) n (%)
- TEAE: Bradycardia, patients [1]: 5 (7.5) n (%)
- TEAE: Constipation, patients [1]: 4 (6.0) n (%)
- TEAE: Decubitus ulcer, patients [1]: 5 (7.5) n (%)
- TEAE: Deep vein thrombosis, patients [1]: 4 (6.0) n (%)
- TEAE: Diarrhoea, patients [1]: 7 (10.4) n (%)
- TEAE: Dyspnoea, patients [1]: 4 (6.0) n (%)
- TEAE: Fluid overload, patients [1]: 2 (3.0) n (%)
- TEAE: Hyperkalaemia, patients [1]: 5 (7.5) n (%)
- TEAE: Hypertension, patients [1]: 3 (4.5) n (%)
- TEAE: Hypokalaemia, patients [1]: 10 (14.9) n (%)
- TEAE: Hypotension, patients [1]: 6 (9.0) n (%)
- TEAE: Insomnia, patients [1]: 2 (3.0) n (%)
- TEAE: Multiple organ dysfunction syndrome, patients [1]: 3 (4.5) n (%)
- TEAE: Nausea, patients [1]: 4 (6.0) n (%)
- TEAE: Peripheral oedema, patients [1]: 2 (3.0) n (%)
- TEAE: Pleural effusion, patients [1]: 4 (6.0) n (%)
- TEAE: Pneumonia, patients [1]: 2 (3.0) n (%)
- TEAE: Pneumothorax, patients [1]: 4 (6.0) n (%)
- TEAE: Pyrexia, patients [1]: 6 (9.0) n (%)
- TEAE: Respiratory failure, patients [1]: 4 (6.0) n (%)
- TEAE: Sepsis, patients [1]: 3 (4.5) n (%)
- TEAE: Septic shock, patients [1]: 7 (10.4) n (%)
- TEAE: Vomiting, patients [1]: 3 (4.5) n (%)
- ≥ 1 TEAE [1]: 54 (80.6) n (%)
- ≥ 1 TEAE leading to study/drug discontinuation [1]: 20 (29.9) n (%)
- ≥ 1 serious TEAE [1]: 38 (56.7) n (%)
- ≥ 1 study drug-related TEAE [1]: 11 (16.4) n (%)
- ≥ 1 study drug-related TEAE leading to study/drug discontinuation [1]: 2 (3.0) n (%)
- ≥ 1 study drug-related serious TEAE [1]: 4 (6.0) n (%)
- TEAE: Abdominal abscess, event severity (n): mild/moderate/severe [2]: 0/0/4
- TEAE: Abdominal pain, event severity (n): mild/moderate/severe [2]: 3/0/1
- TEAE: Acidosis, event severity (n): mild/moderate/severe [2]: 2/2/0
- TEAE: Acute kidney injury, event severity (n): mild/moderate/severe [2]: 1/1/2
- TEAE: Anaemia, event severity (n): mild/moderate/severe [2]: 3/4/0
- TEAE: Atrial fibrillation, event severity (n): mild/moderate/severe [2]: 1/2/0
- TEAE: Bradycardia, event severity (n): mild/moderate/severe [2]: 2/3/0
- TEAE: Constipation, event severity (n): mild/moderate/severe [2]: 3/1/0
- TEAE: Decubitus ulcer, event severity (n): mild/moderate/severe [2]: 2/2/1
- TEAE: Deep vein thrombosis, event severity (n): mild/moderate/severe [2]: 1/3/0
- TEAE: Diarrhoea, event severity (n): mild/moderate/severe [2]: 4/3/0
- TEAE: Dyspnoea, event severity (n): mild/moderate/severe [2]: 1/2/1
- TEAE: Fluid overload, event severity (n): mild/moderate/severe [2]: 1/1/0
- TEAE: Hyperkalaemia, event severity (n): mild/moderate/severe [2]: 2/2/1
- TEAE: Hypertension, event severity (n): mild/moderate/severe [2]: 2/0/1
- TEAE: Hypokalaemia, event severity (n): mild/moderate/severe [2]: 8/2/0
- TEAE: Hypotension, event severity (n): mild/moderate/severe [2]: 3/3/1
- TEAE: Insomnia, event severity (n): mild/moderate/severe [2]: 1/1/0
- TEAE: Multiple organ dysfunction syndrome, event severity (n): mild/moderate/severe [2]: 0/0/3
- TEAE: Nausea, event severity (n): mild/moderate/severe [2]: 1/3/0
- TEAE: Peripheral oedema, event severity (n): mild/moderate/severe [2]: 1/1/0
- TEAE: Pleural effusion, event severity (n): mild/moderate/severe [2]: 1/3/0
- TEAE: Pneumonia, event severity (n): mild/moderate/severe [2]: 1/1/0
- TEAE: Pneumothorax, event severity (n): mild/moderate/severe [2]: 1/3/0
- TEAE: Pyrexia, event severity (n): mild/moderate/severe [2]: 5/1/0
- TEAE: Respiratory failure, event severity (n): mild/moderate/severe [2]: 0/0/4
- TEAE: Sepsis, event severity (n): mild/moderate/severe [2]: 0/0/3
- TEAE: Septic shock, event severity (n): mild/moderate/severe [2]: 0/0/7
- TEAE: Vomiting, event severity (n): mild/moderate/severe [2]: 2/1/0
- Study drug-related serious TEAEs, events (each event n = 1): ventricular tachycardia, rectal haemorrhage, hypertransaminasaemia, and anaphylactic shock
- Study drug-related TEAEs that led to study discontinuation, events (two patients): ventricular tachycardia and anaphylactic shock
